The assay deals with Methionine--tRNA ligase, mitochondrial (Homo sapiens) (UniProt Q96GW9). Kind of assay: human mtMetRS tRNA charging inhibition – biochemical, radioactivity, round 1, selectivity assay for T. brucei MetRS inhibitor project, late-stage follow-up (AID 743061).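 Further: 0% = DMSO with full reaction and 100% = DMSO wells lacking tRNA.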 The settings on record: recombinant human mtMetRS, [3H]Met tRNA charging, at 1 µM, stronger effect = higher value. In short, it runs like this:
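System: recombinant human mitochondrial methionyl-tRNA synthetase (MetRS); Buffer or medium: pH 8.0 reaction buffer containing 2.5 mM ATP; Controls: high DMSO, low without tRNA; Reagent: [3H]Met 240 nM plus bulk E. coli tRNA; Schedule: 15 min preincubation, 1 h reaction, room temperature; Measured by: scintillation counts of TCA-precipitated charged tRNA on filters.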
A word on the inhibition: it is the relative decrease from the control value, in per cent. Take `O=C(NCCc1nc2ccccc2[nH]1)c1ccc(Cl)cc1`: the inhibition amounted to 5.42%. Under `CC(C)(C)[C@@H]1C=C(C(=O)NCc2nc3ccccc3[nH]2)O[C@H](OCc2ccc(CO)cc2)C1` stands -10.6%; under `O=C(Cn1cc(C(=O)C(=O)N2CCOCC2)c2ccccc21)NCc1ccccc1`, -5.05%; under `Clc1ccc(OCCSCc2nc3ccccc3[nH]2)cc1`, -20%. Under `O=C(Cn1cc(C(=O)C(=O)N2CCOCC2)c2ccccc21)Nc1cccc(C(F)(F)F)c1` stands -22.4%; under `O=C(NCc1nc2ccccc2[nH]1)C1=C[C@H](c2csc3ccccc23)C[C@H](OCCCCO)O1`, -9.21%. The figure for `Cc1cccc(NC(=O)C2CC(=O)n3c(nc4ccccc43)N2)c1` (stereo not given) is 10.7%; for `Cc1cccc2[nH]c(CCN(C)C(=O)c3cccc(C4CCNC4)c3)nc12` (stereo not given) it is -6.15%; for `COc1ccc(CCN(C(=S)Nc2ccccc2)C2CC(=O)N(c3ccc(Cl)cc3)C2=O)cc1` (stereo not given) it is 10.6%. For `Cc1ccc(C(=O)NCCc2nc3ccccc3[nH]2)cc1[N+](=O)[O-]`, the inhibition was 0.93%. Under `CC(=O)c1ccc(N2CCN(C(=O)CCCn3c(=O)[nH]c4ccc(Br)cc4c3=O)CC2)cc1` stands -14.1%; under `O=C1CC(NCCc2ccccc2)C(=O)N1c1ccc(Br)cc1` (stereo not given), -12.9%. Under `CCN(CC)C(=O)C(=O)c1cn(CC(=O)N(CC)c2ccccc2)c2ccccc12` stands 2.19%; under `CN1CC(=O)N2C(c3cccc([N+](=O)[O-])c3)c3[nH]c4ccccc4c3C[C@H]2C1=O` (stereo not given in full), -17.1%; under `COc1ccc(NC(=O)C2CC(=O)n3c(nc4ccccc43)N2)cc1` (stereo not given), -2.67%.

In the case of `O=C(NCc1nc2ccccc2[nH]1)C1=C[C@@H](c2ccc3c(c2)OCO3)C[C@@H](OCCCCO)O1`, the inhibition was -3.63%.

Consider `O=C(C(=O)N1CCOCC1)c1cn(CC(=O)N2CCCc3ccccc32)c2ccccc12`, for which the inhibition stood at 8.2%. The figure for `Cc1ccc(C(=O)NCCc2nc3ccccc3[nH]2)cc1C` is 1.34%; for `Cc1cccc2[nH]c(C3CCCN(C(=O)c4cccc5cccnc45)C3)nc12` (stereo not given) it is -4.24%; for `O=C(Cn1cc(C(=O)C(=O)N2CCOCC2)c2ccccc21)NCC1CCCO1` (stereo not given) it is -9.17%.

On to `O=C(Cn1cc(C(=O)c2ccco2)c2ccccc21)Nc1cccc(C(F)(F)F)c1`, for which the inhibition was determined as 2.74%. On to `Cc1ccc(NC(=O)CN(C)C(=O)CCSc2ccc(F)cc2)cc1`, for which the inhibition is -35.7%. `O=C(CC=NOCc1ccc([N+](=O)[O-])cc1)Nc1ccc(Br)cc1`: the inhibition is -22.4%.

As to `Cn1c(CCNC(=O)c2ccc(Cl)cc2)nc2ccccc21`, the inhibition amounted to 11.6%. Take `COc1ccccc1-n1c(SCC(=O)Nc2ccc(Cl)cc2)nc(O)c(Cc2ccccc2)c1=O`: the inhibition is -31.6%. Consider `COc1ccc(NC(=O)CSc2nnc3c4cc(C)ccc4n(C)c3n2)cc1`, for which the inhibition was -0.75%. The figure for `O=C(Cn1cc(C(=O)COc2ccccc2)c2ccccc21)Nc1cccc(C(F)(F)F)c1` is -22.6%. Under `O=C(NCc1nc2ccccc2[nH]1)C1=C[C@H](c2ccc(Br)cc2)C[C@H](OCc2ccc(CO)cc2)O1` stands 0.59%; under `COc1ccc2[nH]c3nc(SCC(=O)Nc4ccc5c(c4)OCO5)nnc3c2c1`, 14.3%.

Take `CCCCn1c(CCNC(=O)c2ccc(F)cc2)nc2ccccc21`: the inhibition worked out at 3.64%. On to `O=C(CSC1CC(=O)N(c2cccc(Cl)c2)C1=O)Nc1ccc(Br)cc1` (stereo not given), for which the inhibition is -12.3%. Turning to `COc1ccc(CCN(C(=O)c2cccc(F)c2)C2CC(=O)N(c3ccc(Br)cc3)C2=O)cc1` (stereo not given), the inhibition was -8.56%. Consider `O=C(Cn1cnc2ccccc21)Nc1cccc([N+](=O)[O-])c1`, for which the inhibition was -15.4%. In the case of `CC1Cc2ccccc2N1C(=O)Cn1cc(C(=O)C(=O)N2CCOCC2)c2ccccc21` (stereo not given), the inhibition is -0.48%.

As to `COCCc1nc2ccc(C(=O)NCCc3nc4ccc(OC)cc4[nH]3)cc2o1`, the inhibition was -5.43%.

Source of the values: PubChem BioAssay AID743061 (The Scripps Research Institute Molecular Screening Center, 2013).
